Assay results: ChEMBL document CHEMBL1122869, “Substituted benzamides with conformationally restricted side chains. 1. Quinolizidine derivatives as selective gastric prokinetic agents” (1985)

Key:
Rattus norvegicus [1] = assay: Tested for stimulation of intragastric pressure in rat on sc administration; range 1-50 mg/kg; assay type: functional
Method in brief: (§1)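 Male Wistar rats (200-500 g) with chronic gastric fistula, fasted overnight and restrained in Bollman cages. Only animals with basal motility <4 mmHg mean amplitude were used. Pressure waves were recorded via the fistula through a transducer over four 10-min periods before and after sc dosing, and the mean motility index was derived from them. Usually four groups of 10 rats received graded doses or vehicle.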

Rattus norvegicus [2] = assay: Tested for stimulation of intragastric pressure in ra0t on sc administration; range 1-50 mg/kg
Mus musculus = assay: Tested for anti-apomorphine climbing activity in mouse on sc administration
Rattus norvegicus [3] = assay: Tested for stimulation of intragastric pressure in rat on sc administration; assay type: functional; method in brief: as §1
Rattus norvegicus [4] = assay: Tested for stimulation of intragastric pressure in rat on sc administration; range 1-10 mg/kg; assay type: functional; method in brief: as §1
[5] = Rattus norvegicus, read-out: ED50
[6] = Mus musculus, sc, read-out: ED50

Compound: COc1cc(N)c(Cl)cc1C(=O)NC1CCC2CCCCN2C1 (configuration not stated)
- ED50 (Rattus norvegicus [1]): 1 mg/kg

Compound: COc1cc(N)c(Cl)cc1C(=O)NC1CCCN2CCCCC12 (configuration not stated)
- ED50 (Rattus norvegicus [2]): 1 mg/kg

Compound: COc1cc(N)c(Cl)cc1C(=O)NC1CCCN2CCCCC12 (stereo in doubt; 2a)
- ED50 (Mus musculus): >50 mg/kg
- ED50 (Rattus norvegicus [1]): 1 mg/kg

Compound: COc1cc(N)c(Cl)cc1C(=O)NC1CCCN2CCCCC12 (stereo in doubt; 2b)
- ED50 (Mus musculus): 0.4 mg/kg
- ED50 (Rattus norvegicus [1]; [5]): > 50 mg/kg

Compound: COc1cc(N)c(Cl)cc1C(=O)NC1CCC2CCCCN2C1 (stereo in doubt; 2c)
- ED50 (Mus musculus): 12 mg/kg
- ED50 (Rattus norvegicus [1]; [5]): 1 mg/kg

Compound: COc1cc(N)c(Cl)cc1C(=O)NC1CCN2CCCCC2C1 (stereo in doubt; 2e)
- ED50 (Mus musculus): 7 mg/kg
- ED50 (Rattus norvegicus [3]): 4 mg/kg

Compound: COc1cc(N)c(Cl)cc1C(=O)NC1CCN2C(C)CCCC2C1 (stereo in doubt; 2f) [BRL-20627]
- ED50 (Mus musculus): >50 mg/kg
- ED50 (Rattus norvegicus [1]; [5]): 1 mg/kg

Compound: COc1cc(N)c(Cl)cc1C(=O)NC1CCN2CCCCC2C1 (stereo in doubt; 2g)
- ED50 (Mus musculus): 25 mg/kg
- ED50 (Rattus norvegicus [3]): 0.8 mg/kg

Compound: COc1cc(N)c(Cl)cc1C(=O)NC1CCC2CCCCN2C1 (stereo in doubt; form 1)
- ED50 (Mus musculus): 10 mg/kg
- ED50 (Rattus norvegicus [4]): 1 mg/kg

Compound: COc1cc(N)c(Cl)cc1C(=O)NC1CCN2C(C)CCCC2C1 (stereo in doubt; form 1) [BRL-20627]
- ED50 (Mus musculus; [6]): 25 mg/kg
- ED50 (Rattus norvegicus [3]; [5]): 0.8 mg/kg

Compound: COc1cc(N)c(Cl)cc1C(=O)NC1CCC2CCCCN2C1 (stereo in doubt; form 2)
- ED50 (Mus musculus; [6]): 10 mg/kg
- ED50 (Rattus norvegicus [4]; [5]): 1 mg/kg

Compound: COc1cc(N)c(Cl)cc1C(=O)NC1CCN2C(C)CCCC2C1 (stereo in doubt; form 2) [BRL-20627]
- ED50 (Mus musculus): 25 mg/kg
- ED50 (Rattus norvegicus [3]): 0.8 mg/kg

Compound: COc1cc(N)c(Cl)cc1C(=O)NC1CCN2C(C)CCCC2C1 (configuration not stated) [BRL-20627]
- ED50 (Rattus norvegicus [1]): 1 mg/kg

Compound: CCN(CC)CCNC(=O)c1cc(Cl)c(N)cc1OC [METOCLOPRAMIDE]
- ED50 (Mus musculus): 0.75 mg/kg
- ED50 (Mus musculus; [6]): 0.75 mg/kg
- ED50 (Rattus norvegicus [3]): 1 mg/kg
- ED50 (Rattus norvegicus [3]; [5]): 1 mg/kg
